Reference: ChEMBL document CHEMBL1806356, “Synthesis, characterization and antimicrobial studies of some new pyrazole incorporated imidazole derivatives” (Eur J Med Chem, 2011)

How the values were obtained:
Clostridium perfringens [1] = test: Antibacterial activity against Clostridium perfringens assessed as zone of inhibition at 1000 ug/ml after 24 hrs by agar diffusion method; assay type: functional; conditions: read-out: IZ
In short: (§1)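 Well diffusion on Mueller-Hinton agar seeded with 24 h old cultures. Compounds dissolved in DMSO at 1 and 0.5 mg/mL and added to wells punched with a sterile cork borer, with a DMSO-only control. Plates incubated 24 h at 37 °C. Read-out was the inhibition zone in mm, run in triplicate, standard deviation calculated.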

Bacillus subtilis [2] = test: Antibacterial activity against Bacillus subtilis assessed as zone of inhibition at 1000 ug/ml after 24 hrs by agar diffusion method; assay type: functional; conditions: read-out: IZ
In short: (§2)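 Well diffusion on Mueller-Hinton agar seeded with 24 h old bacterial cultures. Test compounds were dissolved in DMSO at 1 and 0.5 mg/mL and added to labeled wells. Plates were incubated 24 h at 37 °C. The inhibition zone around each well was measured in mm. Triplicate experiments, standard deviation calculated.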

Salmonella typhimurium [3] = test: Antibacterial activity against Salmonella Typhimurium assessed as zone of inhibition at 500 ug/ml after 24 hrs by agar diffusion method; assay type: functional, Salmonella enterica subsp. enterica serovar Typhimurium; conditions: Salmonella enterica, read-out: IZ; in short: as §2
Escherichia coli [4] = test: Antibacterial activity against Escherichia coli ATCC 25922 assessed as zone of inhibition at 1000 ug/ml after 24 hrs by agar diffusion method; assay type: functional; conditions: ATCC 25922, 24 h, read-out: IZ; in short: as §2
Mus musculus [5] = test: Toxicity in Swiss albino mouse assessed as mortality at 1000 to 3000 mg/kg, po administered as single dose measured at 4th to 24th hrs; assay type: organism-based; set-up: dose 1000-3000 mg/kg, route oral; conditions: in vivo
In short: (§3)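 Single oral dose of 1000 to 3000 mg/kg, given as a fine suspension in double distilled water with Tween 80. Animals housed under a light/dark cycle. Toxic symptoms and behavioural changes were observed continuously at 4, 8, 12 and 24 h, and onset was recorded. Deaths were also recorded.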

Trichophyton rubrum [6] = test: Antifungal activity against Trichophyton rubrum at 500 ug/ml after 72 hrs by agar diffusion method; assay type: functional; conditions: read-out: DIZ
In short: (§4)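 Fungal spores were suspended in normal saline (one loopful in 3 mL) and lawned on agar plates. Wells were punched with a sterile cork borer and loaded with test compound in DMSO at the different concentrations. A DMSO solvent control was included. Petri dishes were prepared in triplicate and held at 25 °C for 72 h.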

Candida albicans [7] = test: Antifungal activity against Candida albicans at 1000 ug/ml after 72 hrs by agar diffusion method by agar diffusion method; assay type: functional; conditions: read-out: DIZ; in short: as §4
Candida albicans [8] = test: Antifungal activity against Candida albicans at 500 ug/ml after 72 hrs by agar diffusion method; assay type: functional; conditions: read-out: DIZ; in short: as §4
Pseudomonas aeruginosa [9] = test: Antibacterial activity against Pseudomonas aeruginosa ATCC 27853 assessed as zone of inhibition at 1000 ug/ml after 24 hrs by agar diffusion method; assay type: functional; conditions: ATCC 27853, 24 h, read-out: IZ; in short: as §2
Nannizzia gypsea [10] = test: Antifungal activity against Microsporum gypseum at 500 ug/ml after 72 hrs by agar diffusion method; assay type: functional; conditions: read-out: DIZ; in short: as §4
Staphylococcus aureus [11] = test: Antibacterial activity against Staphylococcus aureus assessed as zone of inhibition at 500 ug/ml after 24 hrs by agar diffusion method; assay type: functional; conditions: read-out: IZ; in short: as §2
Aspergillus niger [12] = test: Antifungal activity against Aspergillus niger at 500 ug/ml after 72 hrs by agar diffusion method; assay type: functional; conditions: read-out: DIZ; in short: as §4
Mus musculus [13] = test: Toxicity in Swiss albino mouse assessed as behavioral changes at 1000 to 3000 mg/kg, po administered as single dose measured at 4th to 24th hrs; assay type: organism-based; set-up: dose 1000-3000 mg/kg, route oral; conditions: in vivo; in short: as §3
Pseudomonas aeruginosa [14] = test: Antibacterial activity against Pseudomonas aeruginosa ATCC 27853 assessed as zone of inhibition at 500 ug/ml after 24 hrs by agar diffusion method; assay type: functional; conditions: ATCC 27853, 24 h, read-out: IZ; in short: as §2
Clostridium perfringens [15] = test: Antibacterial activity against Clostridium perfringens assessed as zone of inhibition at 500 ug/ml after 24 hrs by agar diffusion method; assay type: functional; conditions: read-out: IZ; in short: as §1
Aspergillus niger [16] = test: Antifungal activity against Aspergillus niger at 1000 ug/ml after 72 hrs by agar diffusion method; assay type: functional; conditions: read-out: DIZ; in short: as §4
Salmonella typhimurium [17] = test: Antibacterial activity against Salmonella Typhimurium assessed as zone of inhibition at 1000 ug/ml after 24 hrs by agar diffusion method; assay type: functional, Salmonella enterica subsp. enterica serovar Typhimurium; conditions: Salmonella enterica, read-out: IZ; in short: as §2
Bacillus subtilis [18] = test: Antibacterial activity against Bacillus subtilis assessed as zone of inhibition at 500 ug/ml after 24 hrs by agar diffusion method; assay type: functional; conditions: read-out: IZ; in short: as §2
Trichophyton rubrum [19] = test: Antifungal activity against Trichophyton rubrum at 1000 ug/ml after 72 hrs by agar diffusion method; assay type: functional; conditions: read-out: DIZ; in short: as §4
Aspergillus flavus [20] = test: Antifungal activity against Aspergillus flavus at 500 ug/ml after 72 hrs by agar diffusion method; assay type: functional; conditions: read-out: DIZ; in short: as §4
Staphylococcus aureus [21] = test: Antibacterial activity against Staphylococcus aureus assessed as zone of inhibition at 1000 ug/ml after 24 hrs by agar diffusion method; assay type: functional; conditions: read-out: IZ; in short: as §2
Aspergillus flavus [22] = test: Antifungal activity against Aspergillus flavus at 1000 ug/ml after 72 hrs by agar diffusion method; assay type: functional; conditions: read-out: DIZ; in short: as §4
Escherichia coli [23] = test: Antibacterial activity against Escherichia coli ATCC 25922 assessed as zone of inhibition at 500 ug/ml after 24 hrs by agar diffusion method; assay type: functional; conditions: ATCC 25922, 24 h, read-out: IZ; in short: as §2
Nannizzia gypsea [24] = test: Antifungal activity against Microsporum gypseum at 1000 ug/ml after 72 hrs by agar diffusion method; assay type: functional; conditions: read-out: DIZ; in short: as §4

SMILES	zone of inhibition at 1000 µg/mL (Clostridium perfringens [1]) [mm]	zone of inhibition at 1000 µg/mL (Bacillus subtilis [2]) [mm]	zone of inhibition at 500 µg/mL (Salmonella typhimurium [3]) [mm]	zone of inhibition at 1000 µg/mL (Escherichia coli [4]) [mm]	zone of inhibition at 500 µg/mL (Trichophyton rubrum [6]) [mm]	zone of inhibition at 1000 µg/mL (Candida albicans [7]) [mm]	zone of inhibition at 500 µg/mL (Candida albicans [8]) [mm]	zone of inhibition at 1000 µg/mL (Pseudomonas aeruginosa [9]) [mm]	zone of inhibition at 500 µg/mL (Nannizzia gypsea [10]) [mm]	zone of inhibition at 500 µg/mL (Staphylococcus aureus [11]) [mm]	zone of inhibition at 500 µg/mL (Aspergillus niger [12]) [mm]	zone of inhibition at 500 µg/mL (Pseudomonas aeruginosa [14]) [mm]	zone of inhibition at 500 µg/mL (Clostridium perfringens [15]) [mm]	zone of inhibition at 1000 µg/mL (Aspergillus niger [16]) [mm]	zone of inhibition at 1000 µg/mL (Salmonella typhimurium [17]) [mm]	zone of inhibition at 500 µg/mL (Bacillus subtilis [18]) [mm]	zone of inhibition at 1000 µg/mL (Trichophyton rubrum [19]) [mm]	zone of inhibition at 500 µg/mL (Aspergillus flavus [20]) [mm]	zone of inhibition at 1000 µg/mL (Staphylococcus aureus [21]) [mm]	zone of inhibition at 1000 µg/mL (Aspergillus flavus [22]) [mm]	other results
COC(=O)/C=C1/C(=O)NC(=S)N1/N=C/c1c[nH]nc1-c1ccc(SC)cc1	16	10	11	12	15	5	4	16	4	5	9	15	15	10	12	9	16	6	6	7	Activity (Mus musculus [5]): Non-toxic; Activity (Mus musculus [13]): Non-toxic; zone of inhibition at 500 µg/mL (Escherichia coli [23]): 9 mm; zone of inhibition at 1000 µg/mL (Nannizzia gypsea [24]): 5 mm
Clc1cc(-c2n[nH]cc2-c2nc(-c3ccccc3)c(-c3ccccc3)[nH]2)c(Cl)s1	8	4	6	6	9	10	9	6	4	5	9	5	7	10	7	3	10	9	6	10	zone of inhibition at 500 µg/mL (Escherichia coli [23]): 5 mm; zone of inhibition at 1000 µg/mL (Nannizzia gypsea [24]): 5 mm
CSc1ccc(-c2n[nH]cc2-c2nc(-c3ccc(Br)cc3)c(-c3ccc(Br)cc3)[nH]2)cc1	4	5	3	3	7	12	11	3	3	2	5	2	3	6	4	4	8	12	3	13	zone of inhibition at 500 µg/mL (Escherichia coli [23]): 2 mm; zone of inhibition at 1000 µg/mL (Nannizzia gypsea [24]): 4 mm
Clc1ccc(-c2n[nH]cc2-c2nc(-c3ccc(Br)cc3)c(-c3ccc(Br)cc3)[nH]2)c(Cl)c1	3	5	3	5	9	9	8	5	3	3	4	4	2	5	4	4	10	4	4	5	zone of inhibition at 500 µg/mL (Escherichia coli [23]): 4 mm; zone of inhibition at 1000 µg/mL (Nannizzia gypsea [24]): 4 mm
Brc1ccc(-c2nc(-c3c[nH]nc3-c3ccc(-c4ccccc4)cc3)[nH]c2-c2ccc(Br)cc2)cc1	2	4	2	3	3	3	2	2	1	1	2	1	1	3	3	3	4	3	2	4	zone of inhibition at 500 µg/mL (Escherichia coli [23]): 2 mm; zone of inhibition at 1000 µg/mL (Nannizzia gypsea [24]): 2 mm
Cc1ccc(-c2n[nH]cc2-c2nc(-c3ccc(Br)cc3)c(-c3ccc(Br)cc3)[nH]2)cc1	3	4	3	4	2	4	3	2	1	2	2	1	2	3	4	3	3	2	3	3	zone of inhibition at 500 µg/mL (Escherichia coli [23]): 3 mm; zone of inhibition at 1000 µg/mL (Nannizzia gypsea [24]): 2 mm
Clc1cc(-c2n[nH]cc2-c2nc(-c3ccc(Br)cc3)c(-c3ccc(Br)cc3)[nH]2)c(Cl)s1	5	2	1	4	5	6	5	4	2	2	3	3	4	4	2	1	6	3	3	4	zone of inhibition at 500 µg/mL (Escherichia coli [23]): 3 mm; zone of inhibition at 1000 µg/mL (Nannizzia gypsea [24]): 3 mm
